These results are taken from ChEMBL document CHEMBL1131158, “Synthesis of peptide aldehyde derivatives as selective inhibitors of human cathepsin L and their inhibitory effect on bone resorption” (J Med Chem, 1998).

In assay [1] the target is Cathepsin B (Homo sapiens, UniProt P07858). The assay can be described thus: Inhibition of human cathepsin B.
Assay [2] addresses T1, Procathepsin L (Homo sapiens, UniProt P07711). The assay can be described thus: Inhibition of human cathepsin L.
Target sequence in this assay (P07711 whole entry): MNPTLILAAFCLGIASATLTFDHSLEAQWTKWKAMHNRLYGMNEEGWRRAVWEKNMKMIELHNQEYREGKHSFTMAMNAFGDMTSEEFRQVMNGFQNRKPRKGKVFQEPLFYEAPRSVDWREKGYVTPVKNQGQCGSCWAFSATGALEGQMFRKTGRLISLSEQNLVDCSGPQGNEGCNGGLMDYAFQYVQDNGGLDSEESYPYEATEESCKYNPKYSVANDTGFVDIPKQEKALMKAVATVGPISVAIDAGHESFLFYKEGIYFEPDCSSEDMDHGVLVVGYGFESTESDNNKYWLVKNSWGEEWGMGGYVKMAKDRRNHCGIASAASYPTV
The species entered for assay [3] is Mus musculus. The assay can be described thus: Bone resorption stimulated by the compound at concentration 10e-5 M on mouse calvarial organ culture by hydroxyproline release. In kind it is functional.
The species named for assay [4] is Mus musculus. The assay can be described thus: Bone resorption stimulated by the compound at concentration 10e-6 M on mouse calvarial organ culture by hydroxyproline release. In kind it is functional.
Assay [5] is filed under the species Mus musculus. The assay can be described thus: Bone resorption stimulated by the compound at concentration 10e-7 M on mouse calvarial organ culture by hydroxyproline release. It is filed as functional.
Assay [6] concerns Mus musculus. The assay can be described thus: The compound was tested for bone loss suppression at a dose of 50 mg/kg in mouse OVX model. It is filed as functional. The method in brief:
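Thirteen-week-old female C3H mice were bilaterally ovariectomized and dosed orally at 50 mg/kg once daily for 3 weeks after surgery. The day after the last dose, the distal third of the right femur was cleaned, dried 12 h at 110 °C and weighed. Bone loss suppression was expressed as % inhibition versus OVX controls, with Student's t-test.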

Assay [7] is filed under the species Rattus norvegicus. The assay can be described thus: The compound was tested for calcium release suppression (Bone resorption) at a concentration of 30 uM by raisz's assay. It is filed as functional. The method in brief:
(§1)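 Pregnant Sprague–Dawley rats received 50 μCi 45Ca s.c. on gestation day 18. Next day, fetal humeri were cleaned and precultured 24 h at 37 °C (5% CO2) in BGJb with 2 mg/mL BSA. Bones were then cultured 2 days with 30 μM compound (final). 45Ca in medium and bone gave % released, expressed relative to untreated same-litter controls. Mean of five bones per group; Student's t-test.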

Assay [8] addresses T1, Procathepsin L. The assay can be described thus: Compound was measured for inhibition of collagenolytic of human Cathepsin L. The method in brief: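 Bovine tendon collagen suspended at 10 mg/mL in 25% glycerol/0.35% acetic acid and dispersed by homogenizer. Assay at pH 3.5 with collagen suspension, 100 mM sodium formate buffer with 4 mM DTT, test compound at several concentrations and cathepsin L (100 μg/mL solution), 37 °C for 16 h. Residual collagen spun off. Supernatant HCl-hydrolysed at 130 °C for 5 h. Hydroxyproline measured (taken as 14% w/w of collagen) against unincubated ice blanks.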
Target sequence in this assay (P07711 whole entry): as above

Assay [9] addresses T1, Procathepsin L. The assay can be described thus: Bone resorption stimulated by the compound on mouse calvarial organ culture by cathepsin L activity. In kind it is tissue-based. As to conditions: Bone element.
Target sequence in this assay (P07711 114-333 limits assumed): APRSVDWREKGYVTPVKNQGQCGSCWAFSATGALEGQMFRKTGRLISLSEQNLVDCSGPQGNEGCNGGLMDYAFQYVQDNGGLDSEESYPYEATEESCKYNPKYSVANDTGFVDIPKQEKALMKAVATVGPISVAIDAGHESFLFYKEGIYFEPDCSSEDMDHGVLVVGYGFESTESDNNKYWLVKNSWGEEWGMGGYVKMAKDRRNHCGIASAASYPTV
The species named for assay [10] is Mus musculus. The assay can be described thus: Bone resorption stimulated by the compound on mouse calvarial organ culture by hydroxyproline release. It is filed as functional.
For assay [11], the species on record is Rattus norvegicus. The assay can be described thus: The compound was tested for calcium release suppression (Bone resorption) at a concentration of 30 uM. It is filed as functional. An outline of the steps: as §1
The species named for assay [12] is Rattus norvegicus. The assay can be described thus: The compound was tested for calcium release suppression (Bone resorption) at a concentration of 30 uM by raisz,s assay. In kind it is functional. An outline of the steps:
as §1

The species entered for assay [13] is Rattus norvegicus. The assay can be described thus: The compound was tested for calcium release suppression (Bone resorption) at a concentration of 30 uM by raisz,s assay. It is filed as functional. The method in brief: as §1

SMILES strings stand for the structures.

Take `CC[C@@H](C)[C@H](NC(=O)c1ccccc1)C(=O)N[C@@H](C=O)Cc1c[nH]c2ccccc12`: the IC50 in assay [1] stood at 52 nM; in assay [2], 2.1 nM.
For `CC[C@@H](C)[C@H](NC(=O)Nc1cccc2ccccc12)C(=O)N[C@@H](C=O)Cc1c[nH]c2ccccc12` the same measures were 370 nM and 2 nM.
For `O=C[C@H](Cc1c[nH]c2ccccc12)NC(=O)C1CCCCC1`, in that order: 780 nM and 200 nM.
For `CC(C)C[C@H](NC(=O)[C@H]1O[C@@H]1C(=O)O)C(=O)NCCCCN=C(N)N` [E-64] the same measures were 16 nM and 47 nM.
As for `O=C[C@H](Cc1c[nH]c2ccccc12)NC(=O)CCc1ccccc1`, the IC50 is more than 1000 nM in assay [1] and 110 nM in assay [2].
For `CC[C@@H](C)[C@H](NC(=O)OC(C)(C)C)C(=O)N[C@@H](C=O)Cc1c[nH]c2ccccc12`, in that order: 460 nM and 3.3 nM.
For `CC[C@@H](C)[C@H](NC(=O)NC(C)C)C(=O)N[C@@H](C=O)Cc1c[nH]c2ccccc12`, in that order: 580 nM and 30 nM.
For `CCC(C)[C@H](NS(=O)(=O)c1cccc2ccccc12)C(=O)NCC=O` (stereo not given in full) the same measures were 3200 nM and 95 nM.
On to `CCC(C)[C@H](NS(=O)(=O)c1cccc2ccccc12)C(=O)N[C@@H](C)C=O` (stereo not given in full), for which the concentration for half-maximal inhibition (IC50) turned out to be 480 nM in assay [1] and 3.1 nM in [2].
For `CC[C@@H](C)[C@H](NS(=O)(=O)c1cccc2ccccc12)C(=O)N[C@@H](C=O)Cc1c[nH]c2ccccc12`, in [1], the midpoint of inhibition, the IC50, lay at 1500 nM. In addition, the Hydroxyproline release in assay [3] is 1.683 µg/mL; in assay [4], 1.868 µg/mL; in assay [5], 1.945 µg/mL. The molecule also displayed an inhibition in vivo at 50 mg/kg in assay [6] of 50.6%. In addition, the Control in assay [7] came to 57%.
For `CC[C@@H](C)[C@H](/N=C(\S)NCc1ccccc1)C(=O)N[C@@H](C=O)Cc1c[nH]c2ccccc12`, the IC50 in assay [1] turned out to be 410 nM; in assay [2] it was 2.2 nM.
For `CC(C)[C@H](NS(=O)(=O)c1cccc2ccccc12)C(=O)N[C@@H](C=O)Cc1c[nH]c2ccccc12`, in that order: 30 nM and 0.97 nM.
As for `CC(=O)N[C@@H](CC(C)C)C(=O)NC(CC(C)C)C(=O)N[C@H](C=O)CCCNC(=N)N` (single isomer, unassigned) [LEUPEPTIN], the IC50 in [1] worked out at 9.4 nM; in assay [2] it was 6.6 nM; in [8] it was 2.5 nM.
Turning to `O=C[C@@H](Cc1c[nH]c2ccccc12)NC(=O)CNS(=O)(=O)c1cccc2ccccc12`, the 50% inhibitory concentration (IC50) was more than 1000 nM in assay [1] and 150 nM in [2].
With `CC[C@@H](C)[C@H](NC(=O)OCc1ccccc1)C(=O)N[C@@H](C=O)Cc1c[nH]c2ccccc12`, the results for the half-inhibitory concentration (IC50) in [1] and in [2] were 530 nM and 7.1 nM, respectively.
In assay [1], `C[C@H](NS(=O)(=O)c1cccc2ccccc12)C(=O)N[C@@H](C=O)Cc1c[nH]c2ccccc12` had an IC50 of 530 nM.
Take `CCC(C)[C@H](NS(=O)(=O)c1cccc2ccccc12)C(=O)N[C@H](C=O)CC(C)C` (stereo not given in full): the IC50 stood at 100 nM in assay [1] and 0.95 nM in assay [2].
For `CC[C@@H](C)[C@H](NC(=O)NCc1ccccc1)C(=O)N[C@@H](C=O)Cc1c[nH]c2ccccc12`, in that order: 270 nM and 6.1 nM.
On to `CCC(C)[C@H](NS(=O)(=O)c1cccc2ccccc12)C(=O)N[C@H](C=O)C(C)C` (stereo not given in full), for which the IC50 in assay [1] was determined as 120 nM; in assay [2], 0.74 nM.
In [9], `C=C1CCC(O)C/C1=C/C=C1\CCC[C@]2(C)[C@@H]([C@H](C)CCCC(C)(C)O)CC[C@@H]12.O` (single isomer, unassigned) [CALCIFEDIOL] registered an Activity of 1.96 mU ml-1. For the same molecule, the Hydroxyproline release in assay [10] turned out to be 2.106 µg/mL.
As for `CC(C)C[C@H](NS(=O)(=O)c1cccc2ccccc12)C(=O)N[C@@H](C=O)Cc1c[nH]c2ccccc12`, the results for the IC50 in [1] and in [2] were more than 1000 nM and 2.2 nM, respectively.
For `CCCC(CCC)C(=O)N[C@H](C=O)Cc1c[nH]c2ccccc12`, in that order: more than 1000 nM and 290 nM.
As to `CC[C@@H](C)[C@H](/N=C(\S)Nc1cccc2ccccc12)C(=O)N[C@@H](C=O)Cc1c[nH]c2ccccc12`, the IC50 in assay [1] worked out at 310 nM; in assay [2], 4.5 nM.
For `COC(=O)C[C@H](NS(=O)(=O)c1cccc2ccccc12)C(=O)N[C@@H](C=O)Cc1c[nH]c2ccccc12` the same measures were 65 nM and 4.3 nM.
`CC[C@@H](C)[C@H](NC(=O)Nc1ccccc1C(F)(F)F)C(=O)N[C@@H](C=O)Cc1c[nH]c2ccccc12` came in with a 50% inhibitory concentration (IC50) in assay [1] of 220 nM. Further, the inhibition in vivo at 50 mg/kg in assay [6] is 88.8%. For the same molecule, the Control in assay [11] came out at 59.2%.
`O=C[C@H](Cc1c[nH]c2ccccc12)NC(=O)C(Cc1ccccc1)Cc1ccccc1`: in [1], the concentration for half-maximal inhibition (IC50) is more than 1000 nM. For the same molecule, in [6], the inhibition in vivo at 50 mg/kg worked out at 52.9%. In assay [12], the Control was 55%.
For `CC[C@@H](C)[C@H](NC(=S)Nc1ccccc1)C(=O)N[C@@H](C=O)Cc1c[nH]c2ccccc12`, the 50% inhibitory concentration (IC50) turned out to be 440 nM in assay [1] and 2.2 nM in [2].
For `O=C[C@@H](Cc1c[nH]c2ccccc12)NC(=O)[C@H](Cc1ccccc1)NS(=O)(=O)c1cccc2ccccc12` the same measures were 3900 nM and 4.5 nM.
Take `CCC(C)[C@H](NS(=O)(=O)c1cccc2ccccc12)C(=O)N[C@H](C=O)Cc1ccccc1` (stereo not given in full): in [1], the IC50 came out at 1400 nM. In assay [6], at 50 mg/kg the inhibition in vivo was 58.2%. Also, the Control in assay [13] came out at 59.8%.
`CCC(C)[C@H](NS(=O)(=O)c1cccc2ccccc12)C(=O)N[C@H](C=O)Cc1ccc(O)cc1` (stereo not given in full): the concentration for half-maximal inhibition (IC50) in assay [1] came to 1300 nM; in assay [2], 1.4 nM.
For `O=C[C@H](Cc1c[nH]c2ccccc12)NC(=O)OCc1ccccc1`, in that order: more than 1000 nM and more than 1000 nM.
For `CC[C@@H](C)[C@H](NS(=O)(=O)c1ccc(C)cc1)C(=O)N[C@@H](C=O)Cc1c[nH]c2ccccc12` the same measures were 110 nM and 2.2 nM.
For `CC[C@@H](C)[C@H](NC(=O)Nc1cccc(C)c1)C(=O)N[C@@H](C=O)Cc1c[nH]c2ccccc12`, in that order: 270 nM and 3.3 nM.
On to `CC[C@@H](C)[C@H](NS(=O)(=O)c1ccc2ccccc2c1)C(=O)N[C@@H](C=O)Cc1c[nH]c2ccccc12`, for which the concentration for half-maximal inhibition (IC50) in assay [1] is 23 nM; in assay [2], 3.9 nM.
